Assay results as given in ChEMBL document CHEMBL4819096, “Antibacterial activity of noscapine analogs” (Bioorg Med Chem Lett, 2021).
Values after ≈ are worked out from the molar mass of the structure shown. Active and inactive are the calls of the source. No cut-off for these calls is given here.

Assays:
Pseudomonas aeruginosa [1] = assay: Antibacterial activity against Pseudomonas aeruginosa R42 assessed as inhibition of bacterial growth measured after 16 to 20 hrs by two-fold serial microbroth dilution method; assay type: functional, organism-based; details: time 16-20 hrs
In short: (§1)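 Broth microdilution in LB and M9 medium. Inoculum adjusted to about 5 × 10⁵ cells/ml. Compound diluted twofold serially in microplate wells, then plates covered and incubated at 37 °C with shaking. Growth read as OD600. MIC taken as the lowest concentration giving no growth after 16–20 h.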

Pseudomonas aeruginosa [2] = assay: Antibacterial activity against ampicillin/cefotaxime-resistant Pseudomonas aeruginosa ATCC 27853 assessed as inhibition of bacterial growth measured after 16 to 20 hrs by two-fold serial microbroth dilution method; assay type: functional, organism-based; details: time 16-20 hrs
In short: (§2)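 Broth microdilution MIC in LB and M9 medium. Inoculum adjusted to about 5 × 10⁵ cells/ml. Compound serially diluted twofold. Plates covered and incubated at 37 °C with shaking. OD600 read; MIC taken as the lowest concentration giving no growth after 16–20 h.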

Klebsiella oxytoca = assay: Antibacterial activity against Klebsiella oxytoca R48 assessed as inhibition of bacterial growth measured after 16 to 20 hrs by two-fold serial microbroth dilution method; assay type: functional, organism-based; details: time 16-20 hrs; in short: as §1
Enterobacter = assay: Antibacterial activity against Enterobacter sp. O54 assessed as inhibition of bacterial growth measured after 16 to 20 hrs by two-fold serial microbroth dilution method; assay type: functional, organism-based; details: time 16-20 hrs; in short: as §1
Klebsiella aerogenes = assay: Antibacterial activity against Enterobacter aerogenes R41 assessed as inhibition of bacterial growth measured after 16 to 20 hrs by two-fold serial microbroth dilution method; assay type: functional, organism-based; details: time 16-20 hrs; in short: as §1
Morganella morganii = assay: Antibacterial activity against Morganella morganii R36 assessed as inhibition of bacterial growth measured after 16 to 20 hrs by two-fold serial microbroth dilution method; assay type: functional, organism-based; details: time 16-20 hrs; in short: as §1
Proteus vulgaris = assay: Antibacterial activity against Proteus vulgaris O41 assessed as inhibition of bacterial growth measured after 16 to 20 hrs by two-fold serial microbroth dilution method; assay type: functional, organism-based; details: time 16-20 hrs; in short: as §1
Aeromonas = assay: Antibacterial activity against Aeromonas sp. O9 assessed as inhibition of bacterial growth measured after 16 to 20 hrs by two-fold serial microbroth dilution method; assay type: functional, organism-based; details: time 16-20 hrs; in short: as §1
Proteus sp. = assay: Antibacterial activity against ampicillin/cefotaxime/tetracycline/ceftriaxone/fosfomycin-resistant Proteus sp. O14 assessed as inhibition of bacterial growth measured after 16 to 20 hrs by two-fold serial microbroth dilution method; assay type: functional, organism-based; details: time 16-20 hrs; in short: as §2
HEK293 [3] = assay: Induction of cell cycle arrest in human HEK293 cells assessed as increase in accumulation of apoptotic cells at sub G1 phase at 12.6 uM after 72 hrs by propidium iodide staining based flow cytometry; details: hek293, 72 h
In short: (§3)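 HEK293 cells exposed to compound or vehicle (0.1% DMSO), then harvested by centrifugation (400 × g, 5 min). Fixed/permeabilized in ice-cold 70% ethanol for 24 h at −20 °C, PBS-washed twice, treated with RNase A (0.5 mg/ml) for 5 min at room temperature, then PI (50 µg/ml) for 30 min. DNA content measured by flow cytometry on a linear scale. At least duplicate runs; mean ± S.E.M.; Wilcoxon test versus vehicle.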

Staphylococcus aureus = assay: Antibacterial activity against Fosfomycin resistant Staphylococcus aureus ATCC USA 206 assessed as inhibition of bacterial growth measured after 16 to 20 hrs by two-fold serial microbroth dilution method; assay type: functional, organism-based; details: time 16-20 hrs; in short: as §2
Citrobacter koseri = assay: Antibacterial activity against Citrobacter koseri R38 assessed as inhibition of bacterial growth measured after 16 to 20 hrs by two-fold serial microbroth dilution method; assay type: functional, organism-based; details: time 16-20 hrs; in short: as §1
Escherichia coli [4] = assay: Antibacterial activity against Escherichia coli ATCC25922 assessed as inhibition of bacterial growth measured after 16 to 20 hrs by two-fold serial microbroth dilution method; assay type: functional, organism-based; details: ATCC 25922, time 16-20 hrs; in short: as §1
Enterobacter cloacae = assay: Antibacterial activity against ampicillin/cefotaxime/tetracycline/ceftriaxone-resistant Enterobacter cloacae O3 assessed as inhibition of bacterial growth measured after 16 to 20 hrs by two-fold serial microbroth dilution method; assay type: functional, organism-based; details: time 16-20 hrs; in short: as §2
Escherichia coli [5] = assay: Antibacterial activity against ampicillin/cefotaxime/tetracycline/ceftriaxone-resistant Escherichia coli mx7 assessed as inhibition of bacterial growth measured after 16 to 20 hrs by two-fold serial microbroth dilution method; assay type: functional, organism-based; details: time 16-20 hrs; in short: as §2
[6] = Cytotoxicity against human HEK293 cells assessed as reduction in cell viability measured after 28 hrs by PrestoBlue reagent based fluorescence analysis
In short: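 HEK293 cells seeded at 25*10³ per well in DMEM with 10% FBS, 2 mM L-Glu and 50 µg/ml gentamicin. Cells held 24 h at 37 °C, 5% CO2 before compound was added (final DMSO 0.1%), then incubated 28 h. Viability read by PrestoBlue fluorescence at 590 nm, expressed relative to 0.1% DMSO control (100%). CC50 derived by curve fitting.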

Candida albicans = assay: Antibacterial activity against ampicillin/cefotaxime/tetracycline/ceftriaxone/fosfomycin-resistant Candida albicans 181210169-1 assessed as inhibition of fungal growth measured after 16 to 20 hrs by two-fold serial microbroth dilution method; assay type: functional, organism-based; details: time 16-20 hrs; in short: as §2
Klebsiella pneumoniae = assay: Antibacterial activity against ampicillin/fosfomycin-resistant Klebsiella pneumonia 181210171-2 assessed as inhibition of bacterial growth measured after 16 to 20 hrs by two-fold serial microbroth dilution method; assay type: functional, organism-based; details: time 16-20 hrs; in short: as §2
Bacillus subtilis = assay: Antibacterial activity against Bacillus subtilis 3HM assessed as inhibition of bacterial growth measured after 16 to 20 hrs by two-fold serial microbroth dilution method; assay type: functional, organism-based; details: time 16-20 hrs; in short: as §1
HEK293 [7] = assay: Induction of cell cycle arrest in human HEK293 cells assessed as increase in accumulation of cells at S phase at 12.6 uM after 24 hrs by propidium iodide staining based flow cytometry; details: hek293, 24 h; in short: as §3
Escherichia coli [8] = assay: Antibacterial activity against Escherichia coli assessed as inhibition of bacterial growth measured after 16 to 20 hrs by two-fold serial microbroth dilution method; assay type: functional; details: time 16-20 hrs; in short: as §1
Hafnia alvei = assay: Antibacterial activity against Ampicillin resistant Hafnia alvei O31 assessed as inhibition of bacterial growth measured after 16 to 20 hrs by two-fold serial microbroth dilution method; assay type: functional, organism-based; details: time 16-20 hrs; in short: as §2
HEK293 [9] = assay: Induction of cell cycle arrest in human HEK293 cells assessed as decrease in accumulation of cells at G1 phase at 14.9 uM measured after 24 hrs by propidium iodide staining based flow cytometry; details: hek293, 24 h; in short: as §3
HEK293 [10] = assay: Induction of cell cycle arrest in human HEK293 cells assessed as increase in accumulation of cells at G2/M phase at 14.9 uM after 24 hrs by propidium iodide staining based flow cytometry; details: hek293, 24 h; in short: as §3
HEK293 [11] = assay: Induction of cell cycle arrest in human HEK293 cells assessed as increase in accumulation of apoptotic cells at sub G1 phase at 14.9 uM after 24 hrs by propidium iodide staining based flow cytometry; details: hek293, 24 h; in short: as §3

SMILES	Activity (Pseudomonas aeruginosa [1])	Activity (Pseudomonas aeruginosa [2])	Activity (Klebsiella oxytoca)	Activity (Enterobacter)	Activity (Klebsiella aerogenes)	Activity (Morganella morganii)	Activity (Proteus vulgaris)	Activity (Aeromonas)	Activity (Proteus sp.)	Activity (Staphylococcus aureus)	Activity (Citrobacter koseri)	Activity (Escherichia coli [4])	Activity (Enterobacter cloacae)	Activity (Escherichia coli [5])	CC50 at 28 h [6] [µM]	Activity (Candida albicans)	Activity (Klebsiella pneumoniae)	Activity (Bacillus subtilis)	MIC (Escherichia coli [8]) [µM]	Activity (Hafnia alvei)	also measured
CCCc1ccc(C(=O)CC2c3c(cc4c(c3OC)OCO4)CC[N+]2(C)C)cc1.[I-] (stereo not given)	Active	inactive	inactive	Active	Active	Active	Active	Active	Active	Active	inactive	Active	Active	Active	12.6	Active	Active	Active	11.3	Active	Activity (HEK293 [3]): Toxic; Activity (HEK293 [7]): Toxic
COc1c2c(cc3c1C(CC(=O)/C=C/C1C(C)=CCCC1(C)C)[N+](C)(C)CC3)OCO2 (stereo not given)	inactive	inactive	inactive	inactive	inactive	inactive	inactive	inactive	inactive	inactive	inactive	inactive	inactive	inactive	16.2	inactive	inactive	Active	22.6	inactive	–
COc1c2c(cc3c1C(CC(=O)c1c(O)n(C)c(=S)n(C)c1=O)N(C)CC3)OCO2 (stereo not given)	inactive	inactive	inactive	Active	inactive	inactive	inactive	inactive	inactive	Active	inactive	inactive	inactive	inactive	> 100	Active	inactive	Active	115 (≈ 50 µg/mL)	inactive	–
COc1c2c(cc3c1C(CC(=O)c1ccc(CC(C)C)cc1)[N+](C)(C)CC3)OCO2 (stereo not given)	Active	inactive	Active	Active	Active	Active	Active	Active	Active	Active	Active	Active	Active	Active	13.3	Active	Active	Active	23.3	Active	–
CCOc1ccc(/C=C/C(=O)CC2c3c(cc4c(c3OC)OCO4)CC[N+]2(C)C)cc1 (stereo not given)	inactive	inactive	inactive	inactive	inactive	inactive	Active	inactive	inactive	Active	inactive	inactive	inactive	inactive	17.8	inactive	inactive	inactive	90.7	inactive	–
COc1c2c(cc3c1C(CC(=O)c1ccc4c5c(cccc15)CC4)[N+](C)(C)CC3)OCO2 (stereo not given)	inactive	inactive	inactive	inactive	inactive	inactive	inactive	inactive	inactive	inactive	inactive	inactive	inactive	inactive	17	inactive	inactive	Active	12.2	inactive	–
COc1c2c(cc3c1C(CC(=O)/C=C/C1=C(C)CCCC1(C)C)[N+](C)(C)CC3)OCO2.[I-] (stereo not given)	Active	inactive	Active	inactive	Active	Active	inactive	Active	inactive	Active	inactive	Active	Active	Active	14.9	Active	Active	Active	22.6	Active	Activity (HEK293 [9]): Toxic; Activity (HEK293 [10]): Toxic; Activity (HEK293 [11]): Toxic
COc1c2c(cc3c1C(CC(=O)/C=C/C1CC=C(C)CC1C)[N+](C)(C)CC3)OCO2 (stereo not given)	inactive	inactive	inactive	inactive	inactive	Active	inactive	inactive	inactive	Active	inactive	Active	inactive	Active	10.4	Active	inactive	Active	46.3	inactive	–
